Activity calls are given as the source filed them. The rule behind the calls is not given here.
Legend:
Histone deacetylase 1 = Histone deacetylase 1 (Homo sapiens, UniProt Q13547); assay: Inhibition of HDAC1 (unknown origin) using Fluor de Lys substrate by fluorescence assay relative to control
[1] = Metabolic stability in rat liver microsomes assessed as internal clearance at 1 uM preincubated for 10 mins followed by NADPH addition measured upto 60 mins by LC-MS/MS analysis; type: ADME, Microsome; conditions: read-out: CLH
Procedure, shortened: (§1)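 Liver microsomes from male SD rat, dog or human at 0.5 mg/mL in 100 mM potassium phosphate pH 7.4 with 1 μM compound. Prewarmed 37 °C 10 min, started with 1 mM NADPH. Stopped at 0, 5, 10, 20, 40, 60 min with cold methanol containing glibenclamide internal standard; supernatant by LC–MS/MS; T1/2 and CLint derived.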

K562 = assay: Antiproliferative activity against human K562 assessed as reduction in cell viability measured after 72 hrs using alamar blue based fluorescence method; type: functional; conditions: K562, 72 h
Procedure, shortened: (§2)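 Leukemia lines grown in IMDM with penicillin/streptomycin, HL-60 with 20% FBS and K562 with 10% FBS, at 37 °C, 5% CO2. Cells in 96-well plates exposed to drug for 72 h. Alamar blue (1 mM solution) added for 5–6 h, fluorescence read at 530/590 nm.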

[2] = target: Polyamine deacetylase HDAC10 (Homo sapiens, UniProt Q969S8); assay: Inhibition of HDAC10 (unknown origin) using Fluor de Lys substrate by fluorescence assay relative to control
Polyamine deacetylase HDAC10, sequence (Q969S8 whole entry, canonical isoform): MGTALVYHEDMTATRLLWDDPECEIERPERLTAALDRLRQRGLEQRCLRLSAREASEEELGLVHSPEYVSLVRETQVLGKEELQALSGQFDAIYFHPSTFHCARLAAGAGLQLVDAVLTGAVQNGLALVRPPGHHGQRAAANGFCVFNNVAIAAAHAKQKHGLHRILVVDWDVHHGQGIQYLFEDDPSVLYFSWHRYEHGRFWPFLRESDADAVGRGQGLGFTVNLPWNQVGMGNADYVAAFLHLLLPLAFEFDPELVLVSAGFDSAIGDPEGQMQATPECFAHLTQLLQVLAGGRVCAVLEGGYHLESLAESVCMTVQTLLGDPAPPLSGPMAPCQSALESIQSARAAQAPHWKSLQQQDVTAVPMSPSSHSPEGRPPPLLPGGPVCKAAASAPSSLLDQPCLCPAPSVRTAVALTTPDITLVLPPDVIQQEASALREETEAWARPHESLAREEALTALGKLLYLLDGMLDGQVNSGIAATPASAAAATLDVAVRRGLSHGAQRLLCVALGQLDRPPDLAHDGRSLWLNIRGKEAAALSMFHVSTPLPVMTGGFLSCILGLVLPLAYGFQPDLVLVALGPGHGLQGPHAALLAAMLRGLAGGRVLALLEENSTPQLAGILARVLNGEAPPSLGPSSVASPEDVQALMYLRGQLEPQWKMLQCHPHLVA
Procedure, shortened: (§3)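 Recombinant HDAC isoform assays run by a contract lab. Compounds in DMSO, 10-dose IC50 mode, 3-fold serial dilution from 50 μM. Duplicate runs; IC50 from curve fitting.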

HCT-116 = assay: Antiproliferative activity against human HCT116 assessed as reduction in cell viability measured after 72 hrs using alamar blue based fluorescence method; type: functional; conditions: HCT-116, 72 h
Procedure, shortened: (§4)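 HCT116 and MCF-7 grown in McCoy's 5A with 10% FBS and penicillin/streptomycin at 37 °C, 5% CO2. Cells plated in 96-well format and exposed to drug for 72 h. Alamar blue (1 mM solution) added, incubated 5–6 h, fluorescence read at 530/590 nm.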

[3] = Metabolic stability in dog liver microsomes assessed as internal clearance at 1 uM preincubated for 10 mins followed by NADPH addition measured upto 60 mins by LC-MS/MS analysis; type: ADME, Canis lupus familiaris, Microsome; conditions: read-out: CLH; procedure, shortened: as §1
[4] = target: Histone deacetylase 7 (Homo sapiens) (UniProt Q8WUI4); assay: Inhibition of HDAC7 (unknown origin) using Fluor de Lys substrate by fluorescence assay relative to control; procedure, shortened: as §3
Histone deacetylase 7 (Homo sapiens), sequence (Q8WUI4 whole entry): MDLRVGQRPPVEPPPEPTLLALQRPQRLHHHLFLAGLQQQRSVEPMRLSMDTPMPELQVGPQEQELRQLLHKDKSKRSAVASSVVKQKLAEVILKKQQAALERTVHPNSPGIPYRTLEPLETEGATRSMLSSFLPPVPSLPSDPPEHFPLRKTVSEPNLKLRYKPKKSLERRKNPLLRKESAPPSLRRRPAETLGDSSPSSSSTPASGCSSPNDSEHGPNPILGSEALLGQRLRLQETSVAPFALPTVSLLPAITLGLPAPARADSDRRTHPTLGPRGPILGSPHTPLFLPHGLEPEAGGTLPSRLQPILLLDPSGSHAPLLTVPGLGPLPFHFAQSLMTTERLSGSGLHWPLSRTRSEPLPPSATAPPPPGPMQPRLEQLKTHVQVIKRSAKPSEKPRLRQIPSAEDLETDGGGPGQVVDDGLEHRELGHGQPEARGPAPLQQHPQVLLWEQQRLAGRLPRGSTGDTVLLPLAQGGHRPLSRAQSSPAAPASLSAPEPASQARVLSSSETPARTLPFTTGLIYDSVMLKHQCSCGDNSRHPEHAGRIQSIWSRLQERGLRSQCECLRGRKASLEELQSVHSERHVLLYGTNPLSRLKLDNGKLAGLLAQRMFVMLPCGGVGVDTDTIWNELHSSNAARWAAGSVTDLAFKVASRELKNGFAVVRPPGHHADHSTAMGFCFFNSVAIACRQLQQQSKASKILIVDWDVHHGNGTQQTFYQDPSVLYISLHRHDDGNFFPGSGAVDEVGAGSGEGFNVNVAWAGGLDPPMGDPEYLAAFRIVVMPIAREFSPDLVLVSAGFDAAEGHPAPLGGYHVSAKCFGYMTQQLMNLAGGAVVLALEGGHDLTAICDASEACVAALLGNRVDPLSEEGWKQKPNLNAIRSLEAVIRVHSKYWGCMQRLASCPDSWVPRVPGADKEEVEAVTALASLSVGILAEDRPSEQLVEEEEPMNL

[5] = Metabolic stability in human liver microsomes assessed as internal clearance at 1 uM preincubated for 10 mins followed by NADPH addition measured upto 60 mins by LC-MS/MS analysis; type: ADME, Microsome; conditions: read-out: CLH; procedure, shortened: as §1
[6] = target: Histone deacetylase 4 (Homo sapiens) (UniProt P56524); assay: Inhibition of HDAC4 (unknown origin) using Fluor de Lys substrate by fluorescence assay relative to control; procedure, shortened: as §3
[7] = Metabolic stability in dog liver microsomes assessed as half life at 1 uM preincubated for 10 mins followed by NADPH addition measured upto 60 mins by LC-MS/MS analysis; type: ADME, Canis lupus familiaris, Microsome; procedure, shortened: as §1
Histone deacetylase 11 = Histone deacetylase 11 (Homo sapiens, UniProt Q96DB2); assay: Inhibition of HDAC11 (unknown origin) using Fluor de Lys substrate by fluorescence assay relative to control; procedure, shortened: as §3
Histone deacetylase 11, sequence (Q96DB2 whole entry): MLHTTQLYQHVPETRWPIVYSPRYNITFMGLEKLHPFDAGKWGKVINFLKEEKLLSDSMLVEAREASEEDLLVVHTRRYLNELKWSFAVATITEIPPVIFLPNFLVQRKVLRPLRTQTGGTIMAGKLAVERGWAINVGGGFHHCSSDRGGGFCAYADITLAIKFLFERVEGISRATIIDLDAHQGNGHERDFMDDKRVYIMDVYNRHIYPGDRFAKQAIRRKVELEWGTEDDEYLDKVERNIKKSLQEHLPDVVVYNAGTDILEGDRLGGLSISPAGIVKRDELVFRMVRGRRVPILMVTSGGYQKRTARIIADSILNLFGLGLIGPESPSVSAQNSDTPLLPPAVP

[8] = Metabolic stability in rat liver microsomes assessed as half life at 1 uM preincubated for 10 mins followed by NADPH addition measured upto 60 mins by LC-MS/MS analysis; type: ADME, Microsome; procedure, shortened: as §1
HL-60 = assay: Antiproliferative activity against human HL60 assessed as reduction in cell viability measured after 72 hrs using alamar blue based fluorescence method; type: functional; conditions: HL-60, 72 h; procedure, shortened: as §2
[9] = target: Histone deacetylase 9 (Homo sapiens) (UniProt Q9UKV0); assay: Inhibition of HDAC9 (unknown origin) using Fluor de Lys substrate by fluorescence assay relative to control; procedure, shortened: as §3
Histone deacetylase 9 (Homo sapiens), sequence (Q9UKV0 whole entry): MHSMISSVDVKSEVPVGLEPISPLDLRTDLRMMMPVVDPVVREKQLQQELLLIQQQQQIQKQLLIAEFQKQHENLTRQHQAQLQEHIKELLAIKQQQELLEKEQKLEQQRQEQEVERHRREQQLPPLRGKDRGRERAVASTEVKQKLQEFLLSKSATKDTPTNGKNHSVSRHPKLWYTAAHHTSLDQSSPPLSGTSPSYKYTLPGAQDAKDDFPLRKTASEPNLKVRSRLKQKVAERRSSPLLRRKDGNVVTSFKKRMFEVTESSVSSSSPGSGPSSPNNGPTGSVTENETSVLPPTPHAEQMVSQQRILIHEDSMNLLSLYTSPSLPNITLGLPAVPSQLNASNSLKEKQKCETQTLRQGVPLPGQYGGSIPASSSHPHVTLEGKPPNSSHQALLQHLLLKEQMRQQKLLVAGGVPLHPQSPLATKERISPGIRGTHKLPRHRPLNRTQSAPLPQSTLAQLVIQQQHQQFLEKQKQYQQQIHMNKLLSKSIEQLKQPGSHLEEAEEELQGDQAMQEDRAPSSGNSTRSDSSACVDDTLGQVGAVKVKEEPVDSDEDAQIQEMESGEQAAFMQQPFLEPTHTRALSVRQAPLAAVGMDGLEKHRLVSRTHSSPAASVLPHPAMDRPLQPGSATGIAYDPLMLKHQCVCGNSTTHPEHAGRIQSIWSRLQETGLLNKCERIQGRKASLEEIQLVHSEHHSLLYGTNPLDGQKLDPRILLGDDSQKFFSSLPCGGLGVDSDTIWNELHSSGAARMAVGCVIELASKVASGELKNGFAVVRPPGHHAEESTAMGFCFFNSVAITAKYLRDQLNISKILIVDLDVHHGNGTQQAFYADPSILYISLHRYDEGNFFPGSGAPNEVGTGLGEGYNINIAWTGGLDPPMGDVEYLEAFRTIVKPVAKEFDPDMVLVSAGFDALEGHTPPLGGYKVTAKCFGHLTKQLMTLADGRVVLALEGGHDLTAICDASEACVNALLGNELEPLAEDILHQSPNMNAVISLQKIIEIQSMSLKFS

[10] = Metabolic stability in human liver microsomes assessed as half life at 1 uM preincubated for 10 mins followed by NADPH addition measured upto 60 mins by LC-MS/MS analysis; type: ADME, Microsome; procedure, shortened: as §1
[11] = target: Protein deacetylase HDAC6 (Homo sapiens) (UniProt Q9UBN7); assay: Inhibition of HDAC6 (unknown origin) using Fluor de Lys substrate by fluorescence assay relative to control; procedure, shortened: as §3
MCF7 = assay: Antiproliferative activity against human MCF7 assessed as reduction in cell viability measured after 72 hrs using alamar blue based fluorescence method; type: functional; conditions: MCF7, 72 h; procedure, shortened: as §4
[12] = target: Histone deacetylase 5 (Homo sapiens) (UniProt Q9UQL6); assay: Inhibition of HDAC5 (unknown origin) using Fluor de Lys substrate by fluorescence assay relative to control; procedure, shortened: as §3
Histone deacetylase 5 (Homo sapiens), sequence (Q9UQL6 whole entry): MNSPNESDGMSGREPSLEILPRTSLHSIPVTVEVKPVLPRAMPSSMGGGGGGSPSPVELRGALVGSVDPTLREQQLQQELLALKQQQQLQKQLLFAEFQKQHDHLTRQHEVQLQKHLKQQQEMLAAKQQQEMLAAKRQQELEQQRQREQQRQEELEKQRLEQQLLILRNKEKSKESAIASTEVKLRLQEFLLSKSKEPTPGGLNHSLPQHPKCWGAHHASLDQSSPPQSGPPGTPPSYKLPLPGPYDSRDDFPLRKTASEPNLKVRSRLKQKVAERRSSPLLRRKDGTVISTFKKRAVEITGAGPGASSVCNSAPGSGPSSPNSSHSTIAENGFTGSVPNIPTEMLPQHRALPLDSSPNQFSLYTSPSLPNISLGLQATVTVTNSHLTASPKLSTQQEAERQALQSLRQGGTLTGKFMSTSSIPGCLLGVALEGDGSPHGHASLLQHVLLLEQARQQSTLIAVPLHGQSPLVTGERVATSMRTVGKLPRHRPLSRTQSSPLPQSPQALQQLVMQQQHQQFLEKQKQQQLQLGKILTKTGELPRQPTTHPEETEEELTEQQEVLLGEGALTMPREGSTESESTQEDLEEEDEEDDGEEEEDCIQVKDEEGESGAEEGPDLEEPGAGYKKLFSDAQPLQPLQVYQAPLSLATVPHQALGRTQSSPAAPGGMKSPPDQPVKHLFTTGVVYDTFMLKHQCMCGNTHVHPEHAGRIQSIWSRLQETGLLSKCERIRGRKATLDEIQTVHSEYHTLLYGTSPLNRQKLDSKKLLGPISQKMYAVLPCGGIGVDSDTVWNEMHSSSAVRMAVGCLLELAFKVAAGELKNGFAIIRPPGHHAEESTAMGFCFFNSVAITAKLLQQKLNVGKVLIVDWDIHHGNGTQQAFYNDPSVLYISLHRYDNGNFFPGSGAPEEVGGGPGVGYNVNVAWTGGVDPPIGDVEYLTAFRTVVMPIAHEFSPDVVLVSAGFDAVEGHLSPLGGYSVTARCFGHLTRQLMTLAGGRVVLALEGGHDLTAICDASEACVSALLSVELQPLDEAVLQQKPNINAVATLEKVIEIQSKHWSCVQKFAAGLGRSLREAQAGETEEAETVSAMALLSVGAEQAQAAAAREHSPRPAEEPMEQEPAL

Histone deacetylase 1, sequence (Q13547 whole entry): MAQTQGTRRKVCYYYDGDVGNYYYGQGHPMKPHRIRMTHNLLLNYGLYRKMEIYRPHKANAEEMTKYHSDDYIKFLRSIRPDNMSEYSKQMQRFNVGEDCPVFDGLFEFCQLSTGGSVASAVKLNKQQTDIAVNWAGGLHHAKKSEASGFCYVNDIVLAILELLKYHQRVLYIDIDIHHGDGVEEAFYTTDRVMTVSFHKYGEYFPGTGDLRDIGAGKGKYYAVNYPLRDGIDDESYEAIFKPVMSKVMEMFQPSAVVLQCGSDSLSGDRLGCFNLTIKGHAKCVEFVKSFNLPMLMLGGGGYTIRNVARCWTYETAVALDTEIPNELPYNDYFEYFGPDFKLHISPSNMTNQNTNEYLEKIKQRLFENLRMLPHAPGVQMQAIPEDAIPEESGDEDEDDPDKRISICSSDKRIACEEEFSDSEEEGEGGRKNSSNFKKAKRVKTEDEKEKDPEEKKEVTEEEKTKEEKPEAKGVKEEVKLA

## Nc1cc(F)ccc1NC(=O)CCCCCCNC(=O)/C=C1\NC(=O)c2ccccc21
Histone deacetylase 1; read-out: IC50
  IC50: 1600 nM

## Nc1cc(F)ccc1NC(=O)c1ccc(CNC(=O)/C=C2\NC(=O)c3ncccc32)cc1
Histone deacetylase 1; read-out: IC50
  IC50: 8360 nM

## Cc1ccc(NC(=O)c2ccc(CNC(=O)/C=C3\NC(=O)c4ccccc43)cc2)c(N)c1
Histone deacetylase 1; read-out: IC50
  IC50: 5720 nM

## Nc1cc(F)ccc1NC(=O)c1ccc(CNC(=O)/C=C/c2cccnc2)cc1 [TUCIDINOSTAT]
[1]
  microsomal CLint at 1 µM: 10.3 µL/min/mg
K562
  IC50: 747 nM
[2]
  IC50: 235 nM
HCT-116
  IC50: 1090 nM
[3]
  microsomal CLint at 1 µM: 5.76 µL/min/mg
[4]
  inhibition: inactive
[5]
  microsomal CLint at 1 µM: 4.98 µL/min/mg
[6]
  inhibition: inactive
[7]
  half-life at 1 µM: 5.03 h
Histone deacetylase 11
  IC50: 760 nM
[8]
  half-life at 1 µM: 3.17 h
HL-60
  IC50: 1970 nM
[9]
  inhibition: inactive
[10]
  half-life at 1 µM: 4.6 h
[11]
  inhibition: inactive
MCF7
  IC50: 29100 nM
[12]
  inhibition: inactive

## Nc1cc(F)ccc1NC(=O)c1ccc(CNC(=O)/C=C2\NC(=O)c3cc(Cl)c(Cl)cc32)cc1
Histone deacetylase 1; read-out: IC50
  IC50: 489 nM

## COc1ccc2c(c1)/C(=C/C(=O)NCc1ccc(C(=O)Nc3ccc(F)cc3N)cc1)NC2=O
Histone deacetylase 1; read-out: IC50
  IC50: 96.8 nM

## Nc1ccccc1NC(=O)c1ccc(CNC(=O)/C=C2\NC(=O)c3ccccc32)cc1
K562
  IC50: 286 nM
Histone deacetylase 1; read-out: IC50
  IC50: 65.6 nM
HCT-116
  IC50: 483 nM
HL-60
  IC50: 450 nM
MCF7
  IC50: 20100 nM

## Nc1ccccc1NC(=O)c1ccc(CNC(=O)/C=C2\NC(=O)c3ncccc32)cc1
Histone deacetylase 1; read-out: IC50
  IC50: 758 nM

## O=C(/C=C1\NC(=O)c2ccccc21)NCCCCCC(=O)NO
Histone deacetylase 1; read-out: IC50
  IC50: 57.9 nM

## Nc1ccccc1NC(=O)CCCCCNC(=O)/C=C1\NC(=O)c2ccccc21
Histone deacetylase 1; read-out: IC50
  IC50: 872 nM

## Nc1ccc(F)cc1NC(=O)c1ccc(CNC(=O)/C=C2\NC(=O)c3ccccc32)cc1
Histone deacetylase 1; read-out: IC50
  IC50: 70.3 nM

## Nc1cc(F)ccc1NC(=O)CCCCCNC(=O)/C=C1\NC(=O)c2ccccc21
Histone deacetylase 1; read-out: IC50
  IC50: 6420 nM

## Nc1cc(Cl)ccc1NC(=O)c1ccc(CNC(=O)/C=C2\NC(=O)c3ccccc32)cc1
Histone deacetylase 1; read-out: IC50
  IC50: 466 nM

## Nc1cc(F)ccc1NC(=O)c1ccc(CNC(=O)/C=C2\NC(=O)c3ccc(F)cc32)cc1
Histone deacetylase 1; read-out: IC50
  IC50: 167 nM

## Nc1ccccc1NC(=O)CCCCCCNC(=O)/C=C1\NC(=O)c2ccccc21
Histone deacetylase 1; read-out: IC50
  IC50: 320 nM

## Nc1cc(F)ccc1NC(=O)c1ccc(CNC(=O)/C=C2\NC(=O)c3cccnc32)cc1
Histone deacetylase 1
  IC50: Not Active

## Nc1cc(F)ccc1NC(=O)c1ccc(CNC(=O)/C=C2\NC(=O)c3ccc(C(F)(F)F)cc32)cc1
Histone deacetylase 1; read-out: IC50
  IC50: 491 nM

— ChEMBL document CHEMBL4387704, “Design, synthesis and biological evaluation of novel isoindolinone derivatives as potent histone deacetylase inhibitors” (Eur J Med Chem, 2019)
